# Reference: ChEMBL document CHEMBL2169776, “Antimicrobial activity of peptidomimetics against multidrug-resistant Escherichia coli: a comparative study of different backbones” (J Med Chem, 2012)
# Square brackets hold non-standard residues; d marks the D form. Peptide text beside a SMILES is read from it. Nphe = O=C(O)CNCc1ccccc1; Nlys = NCCCCNCC(=O)O
# Tests used:
# [1] = Therapeutic index, ratio of HC10 for human erythrocyte cells to MIC for multidrug resistant bacterial strains; conditions: read-out: TI
# How it was run: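 TI = hemolytic activity divided by median of MIC values. Hemolysis: washed fresh human RBCs (1% v/v in TBS, pH 7.2) with 2-fold oligomer dilutions (1–128 μM), 37 °C, 1 h; supernatant OD 405 nm; melittin 400 μg/mL = 100%, TBS = 0%. HA = concentration giving ≥10% lysis. MICs by broth microdilution, 35 °C, 16–20 h.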
# HeLa = experiment: Cytotoxicity against human HeLa cells assessed as growth inhibition after 1 hr; assay type: cell-based
# How it was run: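 HeLa cells seeded at 9000 per well, cultured 24 h; at 80−100% confluency washed with HBSS and exposed 1 h (37 °C, 50 rpm) to 2-fold serial dilutions in EMEM. After washing, MTS/PMS (240/2.4 μg/mL) in HBSS added for 1.5 h; formazan read at 492 nm. 0.2% SDS = 0%, EMEM alone = 100%. Test range 1−128 or 8−1024 μM; IC50 reported.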
# [2] = Hemolytic activity against human RBCs after 1 hr by spectrophotometry; assay type: ADME, cell-based; conditions: erythrocyte
# How it was run: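 Freshly drawn human erythrocytes washed in TBS (pH 7.2, 10 mM Tris, 150 mM NaCl), 1% v/v suspension mixed with 2-fold serial dilutions (1−128 μM) in water; 1 h at 37 °C. After pelleting, supernatant diluted 1:1 with water and hemoglobin read at OD 405 nm. Melittin (400 μg/mL) = 100%, TBS = 0%. Value is the lowest concentration giving ≥10% lysis.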
# [3] = Proteolytic stability of compound in presence of Pronase by reverse phase HPLC analysis; assay type: ADME
# How it was run: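 Oligomer (2 mg/mL solution, 250 μL) incubated with Pronase (1.0 mg/mL solution, 50 μL) in 10 mM Tris pH 7.5 (1.2 mL); enzyme activity first confirmed on Nα-benzoyl arginine. Degradation followed by analytical reverse-phase HPLC (10−60% B) at 6, 12, 18 and 50 h; degradation product identified by HRMS.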
# Klebsiella pneumoniae [4] = experiment: Antibacterial activity against multidrug resistant NDM-1 producing Klebsiella pneumoniae isolate after 16 to 20 hrs by broth microdilution assay; assay type: functional
# Escherichia coli [5] = experiment: Antibacterial activity against multidrug resistant Amp-C producing Escherichia coli isolate after 16 to 20 hrs by broth microdilution assay; assay type: functional
# Klebsiella pneumoniae [6] = experiment: Antibacterial activity against multidrug resistant KPC producing Klebsiella pneumoniae isolate after 16 to 20 hrs by broth microdilution assay; assay type: functional
# Escherichia coli [7] = experiment: Antibacterial activity against Escherichia coli ATCC 25922 after 16 to 20 hrs by broth microdilution assay; assay type: functional
# Staphylococcus aureus = experiment: Antibacterial activity against methicillin-resistant Staphylococcus aureus isolate after 16 to 20 hrs by broth microdilution assay; assay type: functional
# Escherichia coli [8] = experiment: Antibacterial activity against multidrug resistant ESBL producing Escherichia coli isolate after 16 to 20 hrs by broth microdilution assay; assay type: functional
# Escherichia coli [9] = experiment: Antibacterial activity against multidrug resistant NDM-1 producing Escherichia coli isolate after 16 to 20 hrs by broth microdilution assay; assay type: functional
Molecule,selectivity ratio [1],IC50 (HeLa),HC10 [2],Stability [3],MIC (Klebsiella pneumoniae [4]),MIC (Escherichia coli [5]),MIC (Klebsiella pneumoniae [6]),MIC (Escherichia coli [7]),MIC (Staphylococcus aureus),MIC (Escherichia coli [8]),MIC (Escherichia coli [9])
CC(=O)N(CCCCN)CCC(=O)N[C@@H](Cc1ccccc1)C(=O)N(CCCCN)CCC(=O)N[C@@H](Cc1ccccc1)C(=O)N(CCCCN)CCC(=O)N[C@@H](Cc1ccccc1)C(=O)N(CCCCN)CCC(=O)N[C@@H](Cc1ccccc1)C(=O)N(CCCCN)CCC(=O)N[C@@H](Cc1ccccc1)C(=O)N(CCCCN)CCC(=O)N[C@@H](Cc1ccccc1)C(=O)N(CCCCN)CCC(=O)N[C@@H](Cc1ccccc1)C(=O)N(CCCCN)CCC(=O)N[C@@H](Cc1ccccc1)C(N)=O,> 11,62.6 µM,> 128 µM,Stable,256 µM,16 µM,64 µM,8 µM,256 µM,16 µM,2 µM
O=C(O)c1cn(C2CC2)c2cc(N3CCNCC3)c(F)cc2c1=O [CIPROFLOXACIN],,,,,,,,< 0.1 µM,19 µM,,
CC(=O)N(CCCCN)CC(=O)N[C@@H](Cc1ccccc1)C(=O)N(CCCCN)CC(=O)N[C@@H](Cc1ccccc1)C(=O)N(CCCCN)CC(=O)N[C@@H](Cc1ccccc1)C(=O)N(CCCCN)CC(=O)N[C@@H](Cc1ccccc1)C(=O)N(CCCCN)CC(=O)N[C@@H](Cc1ccccc1)C(=O)N(CCCCN)CC(=O)N[C@@H](Cc1ccccc1)C(=O)N(CCCCN)CC(=O)N[C@@H](Cc1ccccc1)C(=O)N(CCCCN)CC(=O)N[C@@H](Cc1ccccc1)C(N)=O (Ac-[Nlys]F[Nlys]F[Nlys]F[Nlys]F[Nlys]F[Nlys]F[Nlys]F[Nlys]F-NH2),> 5,267 µM,> 128 µM,,256 µM,32 µM,256 µM,16 µM,> 256 µM,16 µM,32 µM
CC(=O)N(CCCCN)CC(=O)N(CC(=O)N(CCCCN)CC(=O)N(CC(=O)N(CCCCN)CC(=O)N(CC(=O)N(CCCCN)CC(=O)N(CC(=O)N(CCCCN)CC(=O)N(CC(=O)N(CCCCN)CC(=O)N(CC(=O)N(CCCCN)CC(=O)N(CC(=O)N(CCCCN)CC(=O)N(CC(N)=O)Cc1ccccc1)Cc1ccccc1)Cc1ccccc1)Cc1ccccc1)Cc1ccccc1)Cc1ccccc1)Cc1ccccc1)Cc1ccccc1 (Ac-[Nlys][Nphe][Nlys][Nphe][Nlys][Nphe][Nlys][Nphe][Nlys][Nphe][Nlys][Nphe][Nlys][Nphe][Nlys][Nphe]-NH2),> 4,194 µM,> 128 µM,Stable,256 µM,32 µM,256 µM,32 µM,256 µM,64 µM,32 µM
CC(=O)N(CCCCN)CCC(=O)N(CCC(=O)N(CCCCN)CCC(=O)N(CCC(=O)N(CCCCN)CCC(=O)N(CCC(=O)N(CCCCN)CCC(=O)N(CCC(=O)N(CCCCN)CCC(=O)N(CCC(=O)N(CCCCN)CCC(=O)N(CCC(=O)N(CCCCN)CCC(=O)N(CCC(=O)N(CCCCN)CCC(=O)N(CCC(N)=O)Cc1ccccc1)Cc1ccccc1)Cc1ccccc1)Cc1ccccc1)Cc1ccccc1)Cc1ccccc1)Cc1ccccc1)Cc1ccccc1,> 10,169 µM,> 128 µM,Stable,256 µM,16 µM,256 µM,16 µM,256 µM,8 µM,4 µM
CC(=O)N[C@@H](CCCCN)C(=O)N[C@@H](Cc1ccccc1)C(=O)N[C@@H](CCCCN)C(=O)N[C@@H](Cc1ccccc1)C(=O)N[C@@H](CCCCN)C(=O)N[C@@H](Cc1ccccc1)C(=O)N[C@@H](CCCCN)C(=O)N[C@@H](Cc1ccccc1)C(=O)N[C@@H](CCCCN)C(=O)N[C@@H](Cc1ccccc1)C(=O)N[C@@H](CCCCN)C(=O)N[C@@H](Cc1ccccc1)C(=O)N[C@@H](CCCCN)C(=O)N[C@@H](Cc1ccccc1)C(=O)N[C@@H](CCCCN)C(=O)N[C@@H](Cc1ccccc1)C(N)=O,< 0.004,19.6 µM,< 1 µM,Unstable,> 256 µM,> 256 µM,> 256 µM,> 256 µM,16 µM,> 256 µM,128 µM
CC(=O)N[C@H](CCCCN)C(=O)N[C@H](Cc1ccccc1)C(=O)N[C@H](CCCCN)C(=O)N[C@H](Cc1ccccc1)C(=O)N[C@H](CCCCN)C(=O)N[C@H](Cc1ccccc1)C(=O)N[C@H](CCCCN)C(=O)N[C@H](Cc1ccccc1)C(=O)N[C@H](CCCCN)C(=O)N[C@H](Cc1ccccc1)C(=O)N[C@H](CCCCN)C(=O)N[C@H](Cc1ccccc1)C(=O)N[C@H](CCCCN)C(=O)N[C@H](Cc1ccccc1)C(=O)N[C@H](CCCCN)C(=O)N[C@H](Cc1ccccc1)C(N)=O,< 0.008,18.1 µM,< 1 µM,Stable,256 µM,256 µM,256 µM,128 µM,16 µM,256 µM,128 µM
CC(=O)N[C@@H](CCCCN)C(=O)N[C@H](CC(=O)N[C@@H](CCCCN)C(=O)N[C@H](CC(=O)N[C@@H](CCCCN)C(=O)N[C@H](CC(=O)N[C@@H](CCCCN)C(=O)N[C@H](CC(=O)N[C@@H](CCCCN)C(=O)N[C@H](CC(=O)N[C@@H](CCCCN)C(=O)N[C@H](CC(=O)N[C@@H](CCCCN)C(=O)N[C@H](CC(=O)N[C@@H](CCCCN)C(=O)N[C@H](CC(N)=O)Cc1ccccc1)Cc1ccccc1)Cc1ccccc1)Cc1ccccc1)Cc1ccccc1)Cc1ccccc1)Cc1ccccc1)Cc1ccccc1,1,31.1 µM,64 µM,Stable,128 µM,32 µM,128 µM,64 µM,32 µM,32 µM,64 µM
CC(=O)N[C@@H](CCCCN)C(=O)N(CC(=O)N[C@@H](CCCCN)C(=O)N(CC(=O)N[C@@H](CCCCN)C(=O)N(CC(=O)N[C@@H](CCCCN)C(=O)N(CC(=O)N[C@@H](CCCCN)C(=O)N(CC(=O)N[C@@H](CCCCN)C(=O)N(CC(=O)N[C@@H](CCCCN)C(=O)N(CC(=O)N[C@@H](CCCCN)C(=O)N(CC(N)=O)Cc1ccccc1)Cc1ccccc1)Cc1ccccc1)Cc1ccccc1)Cc1ccccc1)Cc1ccccc1)Cc1ccccc1)Cc1ccccc1 (Ac-K[Nphe]K[Nphe]K[Nphe]K[Nphe]K[Nphe]K[Nphe]K[Nphe]K[Nphe]-NH2),> 21,101 µM,> 128 µM,Stable,128 µM,8 µM,128 µM,4 µM,256 µM,8 µM,2 µM
CC(=O)N[C@@H](CCCCN)CC(=O)N[C@H](CC(=O)N[C@@H](CCCCN)CC(=O)N[C@H](CC(=O)N[C@@H](CCCCN)CC(=O)N[C@H](CC(=O)N[C@@H](CCCCN)CC(=O)N[C@H](CC(=O)N[C@@H](CCCCN)CC(=O)N[C@H](CC(=O)N[C@@H](CCCCN)CC(=O)N[C@H](CC(=O)N[C@@H](CCCCN)CC(=O)N[C@H](CC(=O)N[C@@H](CCCCN)CC(=O)N[C@H](CC(N)=O)Cc1ccccc1)Cc1ccccc1)Cc1ccccc1)Cc1ccccc1)Cc1ccccc1)Cc1ccccc1)Cc1ccccc1)Cc1ccccc1,4,31 µM,128 µM,Stable,32 µM,32 µM,32 µM,16 µM,16 µM,32 µM,32 µM
CC(=O)N[C@@H](CCCCN)C(=O)N(CCC(=O)N[C@@H](CCCCN)C(=O)N(CCC(=O)N[C@@H](CCCCN)C(=O)N(CCC(=O)N[C@@H](CCCCN)C(=O)N(CCC(=O)N[C@@H](CCCCN)C(=O)N(CCC(=O)N[C@@H](CCCCN)C(=O)N(CCC(=O)N[C@@H](CCCCN)C(=O)N(CCC(=O)N[C@@H](CCCCN)C(=O)N(CCC(N)=O)Cc1ccccc1)Cc1ccccc1)Cc1ccccc1)Cc1ccccc1)Cc1ccccc1)Cc1ccccc1)Cc1ccccc1)Cc1ccccc1,> 21,25.9 µM,> 128 µM,Stable,256 µM,8 µM,128 µM,8 µM,> 256 µM,4 µM,4 µM
CO/N=C(\C(=O)N[C@@H]1C(=O)N2C(C(=O)O)=C(COC(C)=O)CS[C@H]12)c1csc(N)n1 [CEFOTAXIME],,,,,> 134 µM,2.1 µM,> 134 µM,< 0.1 µM,34 µM,> 134 µM,> 134 µM
GENTAMICIN,,,,,111 µM,6.9 µM,> 111 µM,1.7 µM,56 µM,> 111 µM,> 111 µM
